# Results from ChEMBL document CHEMBL3992553, “New nitrofurans amenable by isocyanide multicomponent chemistry are active against multidrug-resistant and poly-resistant Mycobacterium tuberculosis” (Bioorg Med Chem, 2017).
# Tested on: Mycobacterium tuberculosis
# Assay: Antimycobacterial activity against Mycobacterium tuberculosis H37Rv after 7 days by microbroth dilution method
# Type: functional
# Settings: 168 h
# Method in brief: (§1)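 REMA. 3-week H37Rv culture (2nd generation on Löwenstein–Jensen) vortexed with glass beads, set to 1.0 McFarland in 7H9, diluted 20-fold in 7H9 + OADC. 2-fold dilutions, final 1.6–400 µg/mL, 200 µL wells. 7 days at 35 °C, then resazurin 18 h. Fluorescence ex 520/em 590. MIC where signal plateaued or matched the 1% population control (t test).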
row,Compound,MIC [ng/mL]
1,O=[N+]([O-])c1ccc(C2=NOC(c3ccc(N4CCC(Oc5ccc(OC(F)(F)F)cc5)CC4)c(F)c3)C2)o1 (centres undefined),1

# Tested on: Bacillus subtilis
# Assay: Antibacterial activity against Bacillus subtilis MTCC 121 after 24 hrs by well diffusion method
# Type: functional
# Settings: MTCC 121, 24 h
row,Compound,MIC [µg/mL]
1,O=C(NCc1cn(-c2ccccc2)nn1)c1ccc([N+](=O)[O-])o1,7.8

# Tested on: Staphylococcus aureus
# Assay: Antibacterial activity against Staphylococcus aureus MLS16 MTCC 2940 after 24 hrs by well diffusion method
# Type: functional
# Settings: MLS16 MTCC 2940, 24 h
row,Compound,MIC [µg/mL]
1,O=C(NCc1cn(-c2ccccc2)nn1)c1ccc([N+](=O)[O-])o1,1.9

# Tested on: Staphylococcus aureus
# Assay: Antibacterial activity against methicillin-resistant Staphylococcus aureus DSM 11822 after 18 hrs
# Type: functional
# Settings: DSM 11822, 18 h
# Method in brief: (§2)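 Broth microdilution MIC. Gram-negatives grown overnight at 37 °C in Müller-Hinton broth + 1% glucose, pH 7.2; Gram-positives in trypticase soy broth with yeast extract, pH 7.2. Inoculum 5×10^5 cfu/mL final. Serial dilutions from 100 µM down to 0.2 µM, DMSO ≤1%. 18 h at 37 °C, moist; OD600. MIC = lowest concentration completely suppressing growth.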
row,Compound,MIC [µM]
1,CC1(C(=O)NCc2ccccc2)CCCC(=O)N1/N=C/c1ccc([N+](=O)[O-])o1 (centres undefined),100
2,CC1(C(=O)NCc2ccccc2)CCC(=O)N1/N=C/c1ccc([N+](=O)[O-])o1 (centres undefined),95
3,CC(C)(C)NC(=O)C1(C)CCCC(=O)N1/N=C/c1ccc([N+](=O)[O-])o1 (centres undefined),100

# Tested on: Staphylococcus aureus
# Assay: Antibacterial activity against methicillin-resistant Staphylococcus aureus RKI 11-02670 after 18 hrs
# Type: functional
# Settings: RKI 11-02670, 18 h
# Method in brief: as §2
Compound,EC50 [µM],MIC [µM]
CC1(C(=O)NCc2ccccc2)CCCC(=O)N1/N=C/c1ccc([N+](=O)[O-])o1 (centres undefined),75,100
CC1(C(=O)NCc2ccccc2)CCC(=O)N1/N=C/c1ccc([N+](=O)[O-])o1 (centres undefined),67,95
CC(C)(C)NC(=O)C1(C)CCCC(=O)N1/N=C/c1ccc([N+](=O)[O-])o1 (centres undefined),76,100

# Tested on: Enterococcus faecium
# Assay: Antibacterial activity against Enterococcus faecium DSM 20477 after 18 hrs
# Type: functional
# Settings: DSM 20477, 18 h
# Method in brief: as §2
row,Compound,MIC [µM]
1,CC1(C(=O)NCc2ccccc2)CCCC(=O)N1/N=C/c1ccc([N+](=O)[O-])o1 (centres undefined),> 100
2,CC1(C(=O)NCc2ccccc2)CCC(=O)N1/N=C/c1ccc([N+](=O)[O-])o1 (centres undefined),> 100
3,CC(C)(C)NC(=O)C1(C)CCCC(=O)N1/N=C/c1ccc([N+](=O)[O-])o1 (centres undefined),> 100

# Tested on: Escherichia coli
# Assay: Growth inhibition of Escherichia coli DSM 1116 at 100 uM after 18 hrs relative to control
# Type: functional
# Settings: DSM 1116, 18 h, read-out: GI
# Method in brief: (§3)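 Gram-negative culture grown overnight at 37 °C in Müller-Hinton broth + 1% glucose, pH 7.2, then tested at 5×10^5 cfu/mL final. Compound at 100 µM from DMSO stock, DMSO ≤1%. Incubated 18 h at 37 °C under moist conditions. OD600 read; value reported as % growth inhibition.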
row,Compound,inhibition of growth at 100 µM [%]
1,CC1(C(=O)NCc2ccccc2)CCCC(=O)N1/N=C/c1ccc([N+](=O)[O-])o1 (centres undefined),87
2,CC1(C(=O)NCc2ccccc2)CCC(=O)N1/N=C/c1ccc([N+](=O)[O-])o1 (centres undefined),85
3,CC(C)(C)NC(=O)C1(C)CCCC(=O)N1/N=C/c1ccc([N+](=O)[O-])o1 (centres undefined),83

# Tested on: Pseudomonas aeruginosa
# Assay: Growth inhibition of Pseudomonas aeruginosa PA7 DSM 24068 at 100 uM after 18 hrs relative to control
# Type: functional
# Settings: PA7 DSM 24068, 18 h, read-out: GI
# Method in brief: as §3
row,Compound,inhibition of growth at 100 µM [%]
1,CC1(C(=O)NCc2ccccc2)CCCC(=O)N1/N=C/c1ccc([N+](=O)[O-])o1 (centres undefined),85
2,CC1(C(=O)NCc2ccccc2)CCC(=O)N1/N=C/c1ccc([N+](=O)[O-])o1 (centres undefined),90
3,CC(C)(C)NC(=O)C1(C)CCCC(=O)N1/N=C/c1ccc([N+](=O)[O-])o1 (centres undefined),85

# Tested on: Mycobacterium tuberculosis
# Assay: Antimycobacterial activity against Mycobacterium tuberculosis H37Rv after 7 days by REMA
# Type: functional
# Settings: 168 h
# Method in brief: as §1
row,Compound,MIC [µM]
1,CC1(C(=O)NCc2ccccc2)CCCC(=O)N1/N=C/c1ccc([N+](=O)[O-])o1 (centres undefined),65
2,CC1(C(=O)NCc2ccccc2)CCC(=O)N1/N=C/c1ccc([N+](=O)[O-])o1 (centres undefined),> 100
3,CC(C)(C)NC(=O)C1(C)CCCC(=O)N1/N=C/c1ccc([N+](=O)[O-])o1 (centres undefined),71
